Test results reported in ChEMBL document CHEMBL4334444, “Studies of Jatrogossone A as a Reactive Oxygen Species Inducer in Cancer Cellular Models” (J Nat Prod, 2019).
Activity calls are given as the source filed them. The calls are words filed in the database; no cut-off is given here.

Key:
KOPN-8 [1] = assay: Cell cycle arrest in human KOPN8 cells assessed as increase in accumulation at S phase at 2 uM incubated for 24 hrs by propidium iodide staining based flow cytometric analysis; type: functional
How it was run: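 KOPN-8 cells plated at 1.00 × 10^6 cells/plate and held 12 h at 37 °C in 5% CO2, then treated for 24 h. Cells were fixed in cold methanol, RNase-treated and stained with PI (50 μg/mL). Cell-cycle distribution by flow cytometry, with DMSO as vehicle control.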

MCF7 [2] = assay: Induction of ROS generation in human MCF7 cells at 10 to 30 uM incubated for 1 hr by CellROX green reagent based fluorescence assay; type: functional, cell-based
How it was run: (§1)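 CellROX green ROS assay: cells exposed 1 h at 37 °C (30 μM) with DMSO 0.5% (v/v) negative control, menadione 10 μM positive control, ± NAC (100 μM per figure legend). CellROX green added at 5 μM final, 30 min more; washed, fixed in 4% paraformaldehyde 15 min, fluorescence read at 485 ex/535 em. Mean and SD of at least three experiments; two-way ANOVA.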

U2OS [3] = assay: Induction of ROS generation in human U2OS cells at 10 to 30 uM incubated for 1 hr by CellROX green reagent based fluorescence assay; type: functional, cell-based
How it was run: (§2)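 CellROX green assay in MCF-7 or U2OS cells. Cells were exposed to test compound for 1 h at 37 °C alongside 0.5% DMSO (negative control) and menadione 10–30 μM (positive control), with or without NAC (50–500 μM) as scavenger. CellROX was then added at 5 μM final for 30 min. Cells were PBS-washed, fixed in 4% paraformaldehyde for 15 min, and fluorescence read at 535 nm.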

MCF7 [4] = assay: Induction of ROS generation in human MCF7 cells at 10 to 30 uM incubated for 1 hr in presence of NAC by CellROX green reagent based fluorescence assay; type: functional, cell-based; how it was run: as §1
U2OS [5] = assay: Induction of ROS generation in human U2OS cells at 10 to 30 uM incubated for 1 hr in presence of NAC by CellROX green reagent based fluorescence assay; type: functional, cell-based; how it was run: as §2
MCF7 [6] = assay: Induction of apoptosis in human MCF7 cells assessed as increase in cleaved caspase 7 level at 30 uM by Western blot analysis; type: functional, cell-based
How it was run: (§3)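 Western blot of KOPN-8 and MCF-7 lysates made in RIPA-type buffer (Tris pH 7.5, Triton X-100, deoxycholate, SDS) with protease and phosphatase inhibitors. 30 μg protein per lane was run on 4–12% Bis-Tris SDS-PAGE and transferred to nitrocellulose. Blots were probed for cleaved caspase-7 and PARP-1 and detected with IR-dye secondaries. Menadione served as positive control: 10 μM in KOPN-8, 30 μM in MCF-7. Blots are representative of three independent experiments.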

KOPN-8 [7] = assay: Induction of apoptosis in human KOPN8 cells assessed as increase in cleaved caspase 7 level at 10 uM by Western blot analysis; type: functional, cell-based; how it was run: as §3
KOPN-8 [8] = assay: Induction of apoptosis in human KOPN8 cells assessed as increase in cleaved PARP 1 level at 10 uM by Western blot analysis; type: functional, cell-based; how it was run: as §3
MCF7 [9] = assay: Induction of apoptosis in human MCF7 cells assessed as increase in cleaved PARP 1 level at 30 uM by Western blot analysis; type: functional, cell-based; how it was run: as §3

| Compound | Activity (KOPN-8 [1]) | Activity (MCF7 [2]) | Activity (U2OS [3]) | Activity (MCF7 [4]) | Activity (U2OS [5]) | Activity (MCF7 [6]) | Activity (KOPN-8 [7]) | Activity (KOPN-8 [8]) | Activity (MCF7 [9]) |
| --- | --- | --- | --- | --- | --- | --- | --- | --- | --- |
| CN[C@@H]1C[C@H]2O[C@@](C)([C@@H]1OC)n1c3ccccc3c3c4c(c5c6ccccc6n2c5c31)C(=O)NC4 | Active | – | – | – | – | – | – | – | – |
| CC1=CC(=O)c2ccccc2C1=O | – | Active | Active | inactive | inactive | Active | Active | Active | Active |
